High-throughput results (PubChem)
EphB4 ephrin blk: antagonists of human EphB4-ephrin-B2 interaction; P54760; EphB4 LBD / TNYL-RAW-Alexa532 peptide, fluorescence polarization; inhibition, % at 7 µM; hit rate 0.15% among 97,000; AID 720;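 active = inhibition above the screen-wide mean inhibition plus 3 SD, cut at about 15% in these data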;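 note: 0% = DMSO wells and 100% = excess unlabeled TNYL-RAW peptide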
hDAT+cocaine: modulates human dopamine transporter uptake under cocaine; AID 449768; hit rate 1.3% among 110,000; LLC-PK1 hDAT cells, [14C]-dopamine uptake with cocaine IC80; actives deviate in either direction; Q01959; B-score at 10 µM;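 active = Z score or B-score, a plate-position-corrected score, falls beyond the plate's 99.7% confidence bounds, in either direction; inactive = both scores lie inside the 99.7% bounds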;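 note: scored against the spread of the other compound wells on the same plate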
Target sequence (Q01959 whole entry, looked up): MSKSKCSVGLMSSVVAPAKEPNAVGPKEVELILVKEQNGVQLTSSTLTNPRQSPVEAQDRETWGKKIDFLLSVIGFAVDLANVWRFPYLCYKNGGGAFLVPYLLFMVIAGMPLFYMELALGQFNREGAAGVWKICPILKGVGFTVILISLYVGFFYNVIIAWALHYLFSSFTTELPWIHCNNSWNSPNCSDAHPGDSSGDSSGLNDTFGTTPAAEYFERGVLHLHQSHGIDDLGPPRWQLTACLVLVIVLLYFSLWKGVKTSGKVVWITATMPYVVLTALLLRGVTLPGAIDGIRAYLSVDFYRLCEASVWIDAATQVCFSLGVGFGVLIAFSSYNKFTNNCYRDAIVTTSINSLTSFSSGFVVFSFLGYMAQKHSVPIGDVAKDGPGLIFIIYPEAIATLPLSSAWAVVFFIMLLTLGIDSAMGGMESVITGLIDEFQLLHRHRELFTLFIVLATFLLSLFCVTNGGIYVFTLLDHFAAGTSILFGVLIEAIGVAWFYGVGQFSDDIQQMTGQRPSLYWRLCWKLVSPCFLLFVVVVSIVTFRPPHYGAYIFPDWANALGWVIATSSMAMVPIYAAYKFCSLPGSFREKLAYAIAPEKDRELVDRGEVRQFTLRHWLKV
Rev-RRE block: disrupts HIV-1 Rev binding to RRE RNA. P05866. Rev peptide-RRE RNA binding, FRET. inhibition, % at 8 µM. hit rate 0.79% among 97,000;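 active = inhibition above the screen-wide mean plus 3 SD, cut at about 35% in these data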;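 note: 0% = median DMSO wells and 100% = median Neomycin B control wells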
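Test system – labelled RRE RNA duplex and labelled Rev peptide · Signal – fluorescein-to-Cy5 FRET, 480 nm excitation · Evaluation – % inhibition of FRET ratio versus controls · Benchmarks – DMSO low control, neomycin B high control · Incubation – 5 min RNA-compound premix plus 15 min binding step, 25 °C · Medium – HEPES pH 7.5 salt buffer with EDTA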
Cav32 inh: blocks human Cav3.2 T-type calcium channel | AID 449739 | hit rate 4% among 100,000 | B-score at 10 µM | Cav3.2-expressing cells, Fluo-4 calcium fluorescence FDSS; active compounds read low | O95180;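 active = single-dose well whose peak fluorescence ratio is a statistical outlier from its plate by either plate-standardised score or position-corrected B-score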
Starred values were filed as active, the others as inactive; · = no result shown; [ ] = another dose, or the depositor's remark. In the library only some 5.4% were active in any assay of this set; here they are far more common.

SMILES	EphB4 ephrin blk	hDAT+cocaine	Rev-RRE block	Cav32 inh
COc1ccc(CCn2c(C)cc(C(=O)CSc3nnnn3-c3ccccc3)c2C)cc1	3.6	-0.00512	7.7	-0.276
Cc1cc(C)cc(N2C(=O)C3C4C=CC(C4)C3C2=O)c1 (stereo unspecified)	4.4	0.037	4.3	0.722
Cc1ccc(-c2noc(CCC(=O)Nc3ccccc3C)n2)cc1	-3.0	-1.78	4.3	-0.814
CCOC(=O)c1c(NC(=O)CSc2nnc(CNc3ccc(F)cc3)o2)sc(C)c1C	3.4	-0.383	2.8	-4.62*
Cc1cc(C)c(S(=O)(=O)c2ccccc2)c(OC(=O)c2c(Cl)cc(Cl)cc2Cl)n1	-3.0	-1.85	13.8	-6.48*
CCCCC(=O)NC(c1cccc([N+](=O)[O-])c1)c1c(OC(C)=O)ccc2ccccc12 (stereo unspecified)	-3.3	0.0762	0.5	-7.73*
CC(=O)N1c2ccccc2N(Cc2ccc(C)cc2C)C(=O)C1(C)C	·	-0.587	·	-8.3*
N#CC1=C2N=C(N)c3ccccc3N2C2=C(C(=O)CCC2)C1c1ccc(Cl)cc1 (stereo unspecified)	·	1.34	·	-3.1
C=CCc1ccc(OCCOCCOc2ccc(C)cc2[N+](=O)[O-])c(OC)c1	-1.4	0.357	1.7	-5.45*
COCC(C)n1c(C)cc(C(=O)COC(=O)c2c(C)nn(-c3ccccc3)c2C)c1C (stereo unspecified)	2.1	1.6	1.8	-2.31
Cc1ccc(C2=Nc3ccccc3NC(C)(c3ccc(C)o3)C2)o1 (stereo unspecified)	-0.2	0.626	10.9	-5.26*
COc1ccc(S(=O)(=O)N2CCN(CC(=O)Nc3cccc(F)c3)CC2)cc1	-0.9	·	6.4	·
O=C(CSc1nnnn1C1CCCCC1)NCCc1ccccc1	-3.1	0.596	2.0	1.62
COc1cc(N2CCCC2)c(OC)cc1/C=C(/C#N)c1ccc(F)cc1	-1.4	-1.63	94.6*[fluorescence artefact?]	-3.71
O=C(Nc1ccccn1)C(=O)N1CCCCC1	5.6	0.558	6.8	-0.429
Cc1oc(-c2ccccc2Cl)nc1Cn1cccc1C1=NC(c2ccccc2)CO1 (stereo unspecified)	1.7	-0.376	5.8	-6.71*
COc1cccc(-n2c(SCC(=O)N3c4ccccc4CC3C)nnc2-c2ccco2)c1 (stereo unspecified)	4.2	2.88*	1.4	-3.72*
COCCCn1c(SCC(=O)N2CC(=O)Nc3ccccc32)nnc1-c1ccoc1C	1.8	-2.42*	9.2	-0.224
CCOC(=O)c1c(CN2CCN(Cc3ccccc3)CC2)n(C)c2cc(Br)c(OC)cc12	-1.0	0.494	4.4	-6.97*
O=C1CC2(CCCCC2)Oc2ccc(F)cc21	·	-0.158	·	0.472
COc1ccc(C(=O)/C=C/c2ccccc2C(F)(F)F)cc1	0.2	-1.59	21.8	-2.44
Cc1ccc(C(c2nnnn2C(C)(C)C)N(Cc2ccco2)Cc2cccs2)cc1 (stereo unspecified)	·	0.519	·	-5.14*
Cc1cccc(-c2nnc(NC(=O)c3ccc(Cl)cc3)o2)c1	·	1.88	·	-4.44*
O=C(NCc1ccccc1)N1CCN(c2ccc(F)cc2)CC1	-2.0	-0.824	-2.4	-4.26*
CCOC(=O)c1ccc(NC(=O)c2c(N)n(C)c(=O)n(C)c2=O)cc1	·	-0.709	·	0.25
SMILES	EphB4 ephrin blk	hDAT+cocaine	Rev-RRE block	Cav32 inh
O=C(Nc1ccccc1)c1sc2cc(C(F)(F)F)cnc2c1-c1cccs1	2.6	0.0481	12.3	-0.635
CCCCn1nc(NC(=O)c2cccs2)c2cc3cc(OC)ccc3nc21	0.3	0.731	19.9	-4.84*
CCC(C(=O)NCc1ccco1)N(C(=O)CNS(=O)(=O)c1ccc(C)cc1)c1ccccc1OC (stereo unspecified)	-9.4	1.08	-0.7	-3.52*
O=C(Nc1ccc(N2CCOCC2)cc1)C1CCCN(S(=O)(=O)c2cccc(C(F)(F)F)c2)C1 (stereo unspecified)	-12.3	-0.0279	-3.4	0.0739
Cc1ccc(NS(=O)(=O)c2cc(C(=O)NCCSC3CCCCC3)ccc2C)cc1	6.4	2.19	6.9	-4.46*
Cc1ccc(Cn2ccc(NC(=O)c3c(-c4ccccc4Cl)noc3C)n2)cc1	-10.4	2.95	5.8	-5.52*
N=c1oc2c3c4c(cc2cc1C(=O)Nc1ccccc1)CCCN4CCC3	3.0	-0.0502	126.7*[fluorescence artefact?]	-11.5*
Cc1ccc(CSCC(=O)N/N=C/c2sccc2C)cc1	-1.9	3.18*	10.5	-4.9*
COc1ccc(-c2ccc(N)[n+](CCCC(=O)O)n2)cc1	·	-0.427	·	·
CCN(CC)c1ccc(N=Cc2ccc(N(CC)CC)cc2O)cc1	-3.1	0.0966	96.0*[fluorescence artefact?]	-1.54
CCCn1c(CN(Cc2ccccc2)Cc2ccccc2)nc2c1c(=O)n(C)c(=O)n2C	·	-2.25	·	-4.36*
O=C(Nc1ccc2c(c1)OCCO2)c1cc2sccc2n1Cc1ccc(F)cc1	-6.2	1.99	8.5	-1.92
COc1ccc(CNc2oc(COc3ccc(Cl)cc3)nc2C#N)cc1	-1.0	-1.11	18.9	-4.43*
Clc1ccc(CN(Cc2ccccc2)C(c2cccs2)c2nnnn2C2CCCC2)cc1 (stereo unspecified)	-3.1	-0.215	27.4	-2.14
N#Cc1ccc(NC(=O)CCc2ccc(S(=O)(=O)N3CCOCC3)cc2)cc1	3.7	-0.151	4.1	0.429
O=C(CC1(C(F)(F)F)OCCO1)Nc1ccc2c(c1)OCO2	3.6	-0.247	4.9	-1.23
CCNc1nc(NCC)nc(OCCOC(=O)c2ccccc2)n1	·	0.0615	·	0.63
CN(C)C(=O)C(CCN1CCC(O)(c2ccc(Cl)cc2)CC1)(c1ccccc1)c1ccccc1	·	0.881	·	-4.63*
Cc1cccc(OCC(=O)Nc2ccc(N3CCN(S(C)(=O)=O)CC3)cc2)c1C	0.4	0.268	0.9	0.674
O=c1ccc(Cl)cn1Cc1ccccc1F	-6.2	-1.02	3.5	0.0197
COc1ccc2[nH]c3c(NCCN(C(C)C)C(C)C)ncnc3c2c1	8.2	1.74	9.7	1.31
CN(CCOc1ccc(-c2ccn(S(=O)(=O)c3ccc(Cl)cc3)n2)cc1)c1ccccn1	2.0	1.25	18.2	-4.67*
O=C(Nc1ccccc1)c1nnn(Cc2ccccc2)c1NC(=O)C(F)(F)F	4.2	-0.421	-1.6	-8.4*
Cc1cc(C2C(C#N)=C(N)Oc3n[nH]c(C)c32)c(C)s1 (stereo unspecified)	-1.5	-0.896	3.0	-0.388
COc1ccc(CN(C(=O)c2ccco2)c2ccc(Br)cc2)cc1OC	8.9	1.17	9.7	-4.55*
CC(C)(C)n1nnnc1C(c1ccc(F)cc1)N(Cc1ccc(F)cc1)Cc1ccco1 (stereo unspecified)	-3.2	-1.11	5.6	-6.25*
CC(C)(C)C(=O)Cn1c(=N)n(Cc2ccccc2Cl)c2ccccc21	2.9	0.396	-2.2	-4.98*
CCOC(=O)c1[nH]c(Cc2[nH]c(C(=O)OCC)c(C)c2CCC(=O)OC)c(CCC(=O)OC)c1C	4.4	0.0643	10.0	-8.41*
COc1ccc(N=C2S/C(=C\c3ccc(N4CCOCC4)o3)C(=O)N2CCc2c[nH]c3ccccc23)cc1	0.6	-0.423	131.3*[fluorescence artefact?]	-2.7
